From ChEMBL document CHEMBL3877293, “Synthesis and Antineoplastic Evaluation of Novel Unsymmetrical 1,3,4-Oxadiazoles” (J Med Chem, 2016)

Key:
[1] = Cell cycle arrest in human NB1 hTERT cells assessed as S phase accumulation at 1 uM after 48 hrs by propidium iodide staining based flow cytometry (reference value: 10.3%); format: functional
[2] = Cell cycle arrest in human NCI-H1299 cells assessed as sub G1 phase accumulation at 1 uM after 48 hrs by propidium iodide staining based flow cytometry relative to control; format: functional
[3] = Antiproliferative activity against human NB-1 cells after 72 hrs by XTT assay; format: cell-based; conditions: NB1, 72 h
Summary of the method: (§1)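 Cells plated at 1500–2000 per well by doubling time, treated after 24 h with a concentration series in six triplicate wells, and incubated 72 h without a medium change. XTT reagent was then added for 4 h at 37 °C and absorbance read at 490 nm. IC50 is the concentration halving absorbance versus untreated cells. Experiments run in triplicate.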

[4] = Cell cycle arrest in human NB1 hTERT cells assessed as sub G1 phase accumulation at 1 uM after 48 hrs by propidium iodide staining based flow cytometry relative to control; format: functional
[5] = Cell cycle arrest in human RD cells assessed as G2/M phase accumulation at 1 uM after 24 hrs by propidium iodide staining based flow cytometry (reference value: 28.9 +/- 1.93%); format: functional
[6] = Antiproliferative activity against human PC3 cells after 72 hrs by XTT assay; format: functional, cell-based; conditions: PC-3, 72 h; summary of the method: as §1
[7] = Cell cycle arrest in human HeLa cells assessed as S phase accumulation at 1 uM after 8 hrs by propidium iodide staining based flow cytometry (reference value: 19.2%); format: functional
[8] = Cell cycle arrest in human T98G cells assessed as G2/M phase accumulation at 1 uM after 24 hrs by propidium iodide staining based flow cytometry (reference value: 8.8 +/- 0.93%); format: functional
MCF7 [9] = assay: Selectivity ratio of IC50 for human MCF7 cells to IC50 for human T98G cells; format: functional
Summary of the method: (§2)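 XTT viability: 1500–2000 cells/well plated by doubling time; compounds added after 24 h, then 72 h further culture without medium change. XTT reagent 4 h at 37 °C, absorbance read at 490 nm. IC50 is the concentration halving absorbance versus untreated cells; triplicate experiments. Ratio is MCF7 IC50 divided by IC50 in the named line.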

[10] = Cell cycle arrest in human MCF7 cells assessed as G2/M phase accumulation at 1 uM after 24 hrs by propidium iodide staining based flow cytometry (reference value: 24.2 +/- 1.62%); format: functional
[11] = Cell cycle arrest in human NB-1 cells assessed as G2/M phase accumulation at 1 uM after 72 hrs by propidium iodide staining based flow cytometry (reference value: 15.8%); conditions: nb1, 72 h
[12] = Cell cycle arrest in human T98G cells assessed as S phase accumulation at 1 uM after 24 hrs by propidium iodide staining based flow cytometry (reference value: 5.1 +/- 0.82%); format: functional
[13] = Cell cycle arrest in human HeLa cells assessed as G1 phase accumulation at 1 uM after 8 hrs by propidium iodide staining based flow cytometry (reference value: 62.7%); format: functional
[14] = Antiproliferative activity against human Kelly cells after 72 hrs by XTT assay; format: functional, cell-based; summary of the method: as §1
MCF7 [15] = assay: Selectivity ratio of IC50 for human MCF7 cells to IC50 for human RD cells; format: functional; summary of the method: as §2
[16] = Cell cycle arrest in human MCF7 cells assessed as S phase accumulation at 1 uM treated for 24 hrs followed by compound washout measured after 24 hrs by propidium iodide staining based flow cytometry (reference value: 12.2%); format: functional
A549 = assay: Induction of apoptosis in human A549 cells assessed as early apoptotic cells at 5 uM after 72 hrs by Annexin-V FITC/propidium iodide staining based flow cytometry (reference value: 1.3%); format: functional
[17] = Antiproliferative activity against human A549 cells after 72 hrs by XTT assay; format: functional, cell-based; conditions: A549, 72 h; summary of the method: as §1
HeLa = assay: Induction of apoptosis in human HeLa cells assessed as live cells at 5 uM after 48 hrs by Annexin-V FITC/propidium iodide staining based flow cytometry (reference value: 91.1%); format: functional
[18] = Induction of apoptosis in human NB-1 cells assessed as live cells at 5 uM after 72 hrs by Annexin-V FITC/propidium iodide staining based flow cytometry (reference value: 93.3%); format: cell-based, NB1; conditions: read-out: Activity
[19] = Cell cycle arrest in human Kelly cells assessed as G1 phase accumulation at 1 uM after 24 hrs by propidium iodide staining based flow cytometry (reference value: 65.9 +/- 1.87%); format: functional
[20] = Cell cycle arrest in human MCF7 cells assessed as S phase accumulation at 1 uM after 24 hrs by propidium iodide staining based flow cytometry (reference value: 21.7 +/- 1.42%); format: functional
[21] = Antiproliferative activity against human T98G cells after 72 hrs by XTT assay; format: functional, cell-based; summary of the method: as §1
[22] = Antiproliferative activity against human NB1 hTERT cells after 72 hrs by XTT assay; format: functional, cell-based; summary of the method: as §1
[23] = Cell cycle arrest in human SH-SY5Y cells assessed as G2/M phase accumulation at 1 uM after 24 hrs by propidium iodide staining based flow cytometry (reference value: 26.2 +/- 1.27%); format: functional
[24] = Cell cycle arrest in human NB-1 cells assessed as G2/M phase accumulation at 1 uM after 24 hrs by propidium iodide staining based flow cytometry (reference value: 21.2%); conditions: nb1, 24 h

Activity [11]: 18.1%
Activity [24]: 23.8%
Compound: Cc1[nH]c2c(c1-c1nnc(-c3ccccc3)o1)Cc1ccccc1-2
Activity [1]: 10.9%
Activity [2]: 13.4%
IC50 [3]: 1300 nM
Activity [4]: 24.9%
Activity [5]: 46.4%
IC50 [6]: 670 nM
Activity [7]: 22.2%
Activity [8]: 65.9%
Ratio IC50 (MCF7 [9]): 28 - 34
Activity [10]: 59.5 to 78.1%
Activity [12]: 6.2%
Activity [13]: 32.5%
IC50 [14]: 250 nM
Ratio IC50 (MCF7 [15]): 28 - 34
Activity [16]: 11.6%
Activity (A549): 11%
IC50 [17]: 240 nM
Activity (HeLa): 6%
viability at 72 h, 5 µM [18]: 86.6%
Activity [19]: 34.3%
Activity [20]: 6.3 to 10.4%
IC50 [21]: 60 nM
IC50 [22]: 130 nM
Activity [23]: 43.9%
